Results as given in ChEMBL document CHEMBL1126706, “Structure-activity relationship of N-[2-(dimethylamino)-6-[3-(5-methyl-4-phenyl-1H-imidazol-1-yl)propoxy] phenyl]-N'-pentylurea and analogues. Novel potent inhibitors of acyl-CoA:cholesterol O-acyltransferase with antiatherosclerotic activity” (J Med Chem, 1993).

Key:
[1] = target: O-acyltransferase (Oryctolagus cuniculus, UniProt G1SFD9); experiment: Tested for inhibition against acyl coenzyme A:cholesterol acyltransferase from rabbit intestine microsomes.
Sequence of O-acyltransferase (G1SFD9 1-524): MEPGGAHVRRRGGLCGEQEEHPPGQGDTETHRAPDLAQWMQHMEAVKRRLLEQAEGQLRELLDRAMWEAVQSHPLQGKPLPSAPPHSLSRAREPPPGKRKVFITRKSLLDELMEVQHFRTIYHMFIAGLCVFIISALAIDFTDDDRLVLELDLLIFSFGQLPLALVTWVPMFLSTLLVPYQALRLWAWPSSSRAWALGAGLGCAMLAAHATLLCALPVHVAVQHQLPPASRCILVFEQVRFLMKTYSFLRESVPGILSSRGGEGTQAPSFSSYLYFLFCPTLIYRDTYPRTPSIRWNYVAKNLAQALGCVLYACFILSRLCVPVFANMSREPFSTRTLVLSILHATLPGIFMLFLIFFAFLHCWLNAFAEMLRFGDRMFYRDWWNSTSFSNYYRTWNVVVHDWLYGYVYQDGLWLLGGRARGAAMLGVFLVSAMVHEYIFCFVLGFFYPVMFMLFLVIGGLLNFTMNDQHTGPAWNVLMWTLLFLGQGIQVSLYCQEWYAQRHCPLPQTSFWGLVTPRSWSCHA
How it was run: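 Intestinal mucosa microsomes from NZW rabbit (10000g then 105000g pellet, buffered sucrose pH 7.4). Endogenous cholesterol plus 40 μM [1-14C]oleoyl-CoA in K2HPO4 buffer pH 7.4 with 2.4 mg/mL BSA; compound preincubated 3 min at 37 °C, enzyme (8 mg protein/mL) added, 2 min reaction, chloroform/methanol 2:1 stop. IC50 from triplicate tubes per concentration.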

[2] = test system: Rattus norvegicus; experiment: Tested for cholesterol lowering activity in rats after a dose of 50 mg/kg once a day for 2 days; assay type: functional
How it was run: (§1)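 Male Sprague-Dawley rats, 5 weeks old, fed chow with 1% cholesterol and 0.5% cholic acid while given drug orally once daily as a suspension in 2% Sefuzol. Starved 5 h after last dose, bled from abdominal aorta under ether; serum total cholesterol measured enzymatically. Result as percent of control (n ≥ 4).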

[3] = target: T1, Acyl-CoA:cholesterol acyltransferase (Oryctolagus cuniculus, UniProt Q95214); experiment: Tested for inhibition against acyl coenzyme A:cholesterol acyltransferase from rabbit aorta homogenate.; assay type: tissue-based
T1 sequence (Q95214 whole entry): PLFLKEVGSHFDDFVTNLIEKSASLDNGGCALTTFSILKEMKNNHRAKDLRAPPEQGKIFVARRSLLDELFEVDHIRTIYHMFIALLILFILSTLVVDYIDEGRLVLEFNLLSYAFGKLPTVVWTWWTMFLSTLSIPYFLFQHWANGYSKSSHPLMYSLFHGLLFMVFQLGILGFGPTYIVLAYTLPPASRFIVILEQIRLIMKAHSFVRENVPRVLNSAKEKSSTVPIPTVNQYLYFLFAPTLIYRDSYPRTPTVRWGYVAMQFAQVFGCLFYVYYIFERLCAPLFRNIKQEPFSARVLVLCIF

[4] = test system: Rattus norvegicus; experiment: Tested for cholesterol lowering activity in rats after a dose of 10 mg/kg once a day for 5 days; assay type: functional; how it was run: as §1
[5] = test system: Rattus norvegicus; experiment: Tested for cholesterol lowering activity in rats after a dose of 30 mg/kg once a day for 5 days; assay type: functional; details: dose 10 mg/kg; in the assay text read “10 mg/kg” for “30 mg/kg”; how it was run: as §1
[6] = species: Oryctolagus cuniculus; experiment: Tested for the atheromatous lesion development in rabbit; assay type: functional
How it was run: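 Male NZW rabbits (2.5-3.0 kg) fed 100 g/day chow with 0.5% cholesterol and 0.5% olive oil for 8 weeks, randomized by plasma cholesterol, then 4 weeks with drug mixed in diet (0.2% then 0.1% w/w, or 0.1% w/w). Thoracic aorta halved: one half formalin-fixed, Sudan IV-stained, stained area measured by image analysis; other half cholesterol content by TLC-FID. Mean ± SEM, 7-12 per group, Student's t test.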

[7] = test system: Oryctolagus cuniculus; experiment: Tested for the plasma total cholesterol level in rabbit after administration of 0.2% (w/w) of drug for first 4 days; assay type: functional, organism-based
How it was run: (§2)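 Male NZW rabbits (2.5-3.0 kg) were fed chow with 0.5% cholesterol and 0.5% olive oil, 100 g/day, for 8 weeks, then randomized by plasma cholesterol. Drug was mixed into the diet for 4 weeks, either 0.2% (w/w) for 4 days then 0.1%, or 0.1% throughout. Plasma total cholesterol was measured enzymatically in EDTA ear-vein blood. Mean ± SEM; Student's t test vs control.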

[8] = species: Rattus norvegicus; experiment: Tested for hypocholesterolemic activity required to decrease serum total cholesterol; assay type: functional
How it was run: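 Male Sprague-Dawley rats (5 weeks) on 1% cholesterol/0.5% cholic acid chow; drug in 2% Sefuzol given orally once daily for 5 days. Serum total cholesterol measured enzymatically after 5 h fast. ED30 (mg/kg dose lowering serum cholesterol to 30% of control) read from dose-response curve of at least 3 doses, n = 4 or 5.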

[9] = test system: Oryctolagus cuniculus; experiment: Tested for the plasma total cholesterol level in rabbit after administration of 0.1% (w/w) of drug for first 4 days; assay type: functional, organism-based; how it was run: as §2

Structure (SMILES) | IC50 [1] [nM] | IC50 [3] [nM] | Cholesterol reduction [4] [%] | other results
CCCCCC(=O)Nc1c(OCCCn2cnc(-c3ccccc3)c2)cccc1N(C)C | 200 | 100 | – | Cholesterol reduction [2]: 3%
CN(C)c1cccc(OCCCn2cnc(-c3ccccc3)c2)c1NC(=O)NC1CCCC1 | 240 | 3530 | – | Cholesterol reduction [2]: -24%
CCCCCNC(=O)Nc1c(CCCCn2cnc(-c3ccccc3)c2C)cccc1N(C)C | 170 | 140 | -37 | –
CCCCCNC(=O)Nc1c(OCCCN2CCN(c3ccccc3)CC2)cccc1N(C)C | – | 180 | -44 | –
CCCCCNC(=O)Nc1c(N(C)C)ccc(C)c1OCCCn1cnc(-c2ccccc2)c1 | 410 | 250 | – | –
CCCCCNC(=O)Nc1c(OCCCn2ccnc2-c2ccccc2)cccc1N(C)C | 380 | 480 | – | Cholesterol reduction [5]: -12%
CN(C)c1cccc(OCCCn2cnc(-c3ccccc3)c2)c1NC(=O)NC(C)(C)C | 130 | 990 | – | Cholesterol reduction [2]: -12%
CCCCCNC(=O)Nc1c(OCCCn2cnc3ccccc32)cccc1N(C)C | 180 | 620 | -12 | –
CCCCCNC(=O)Nc1c(OCCCn2cc(-c3ccc(OC)cc3)nc2C)cccc1N(C)C | 160 | 730 | -15 | –
CCCCCNC(=O)Nc1c(OCCCCn2cnc(-c3ccccc3)c2)cccc1N(C)C | 160 | 780 | – | –
CCCCCNC(=O)Nc1cccc(OCCCn2cnc(-c3ccccc3)c2C)c1N(C)C | 5800 | 3200 | – | –
CCCCCNC(=O)Nc1c(SCCCn2cnc(-c3ccccc3)c2C)cccc1N(C)C | 56 | 58 | – | –
CCCCCCNc1c(OCCCn2cnc(-c3ccccc3)c2)cccc1N(C)C | 11000 | 3300 | – | –
CCCCCNC(=O)Nc1c(OCCCn2cnc(-c3ccccc3)c2)cccc1N(C)C | 31 | 160 | – | Surface involvement [6]: 22.8%; Plasma total cholesterol [7]: 830 mg/dL; Cholesterol reduction [2]: -51%; ED30 [8]: 14 mg/kg
CCCCCNC(=O)Nc1c(OCCCn2cnc(-c3ccccc3)c2C)cccc1N(C)C | – | 110 | -49 | Surface involvement [6]: 21%; ED30 [8]: 4.5 mg/kg; Plasma total cholesterol [9]: 800 mg/dL
CCCCCNC(=O)Nc1c(OCCn2cnc(-c3ccccc3)c2)cccc1N(C)C | 170 | 1400 | – | –
CCCCNC(=O)Nc1c(OCCCn2cnc(-c3ccccc3)c2)cccc1N(C)C | 140 | 810 | – | Surface involvement [6]: 23.5%; Plasma total cholesterol [7]: 1190 mg/dL; Cholesterol reduction [2]: -37%; ED30 [8]: 75 mg/kg
CCCCCNC(=O)Nc1ccc(OCCCn2cnc(-c3ccccc3)c2C)cc1N(C)C | 2400 | 1500 | – | –
CCCCCNC(=O)Nc1c(OCCCn2nnc(-c3ccccc3)n2)cccc1N(C)C | 23 | 230 | -48 | –

Structure (SMILES) | IC50 [1] [nM] | IC50 [3] [nM] | Cholesterol reduction [4] [%] | other results
CCCCCCNC(=O)Nc1c(OCCCn2cnc(-c3ccccc3)c2)cccc1N(C)C | 60 | 50 | – | Surface involvement [6]: 30.6%; Plasma total cholesterol [7]: 924 mg/dL; Cholesterol reduction [2]: -57%; ED30 [8]: 1.3 mg/kg
CCCCCNC(=O)Nc1c(OCCCNCCc2ccccc2)cccc1N(C)C | 960 | 3440 | -18 | –
CCCCCNC(=O)Nc1c(OCCCn2cnc(-c3ccc(OC)cc3)c2)cccc1N(C)C | 59 | 1330 | -36 | –
CCCCCN(C)C(=O)Nc1c(OCCCn2cnc(-c3ccccc3)c2)cccc1N(C)C | 550 | 280 | – | –
CCCCCNC(=O)Nc1c(OCCCn2cnc(-c3ccc(CCCC)cc3)c2)cccc1N(C)C | 54 | 430 | -46 | –
CCCCCNC(=O)Nc1cc(OCCCn2cnc(-c3ccccc3)c2C)ccc1N(C)C | 410 | 410 | – | –
CCCNC(=O)Nc1c(OCCCn2cnc(-c3ccccc3)c2)cccc1N(C)C | 660 | 7230 | – | –
CCCCCNC(=O)Nc1c(OCCCn2nc3ccccc3n2)cccc1N(C)C | 770 | 290 | -3.4 | –
CCCCCNC(=O)Nc1c(OCCCn2cnc(-c3ccc(OC)cc3)c2)c(Br)cc(Br)c1N(C)C | 2400 | 1300 | – | –
CCCCCNC(=O)N(C)c1c(OCCCn2cnc(-c3ccccc3)c2)cccc1N(C)C | 930 | 400 | – | –
CN(C)c1cccc(OCCCn2cnc(-c3ccccc3)c2)c1NC(=O)NC1CCCCC1 | 73 | 1070 | – | Cholesterol reduction [2]: -42%
CCCCCNC(=O)Nc1c(NCCCn2cnc(-c3ccccc3)c2C)cccc1N(C)C | 470 | 2200 | – | –
CCCCCNC(=O)Nc1c(OCCCN2CCC(c3ccccc3)CC2)cccc1N(C)C | 340 | 470 | -27 | –
CCCCCNC(=O)Nc1c(OCCCn2cnc(C)c2-c2ccccc2)cccc1N(C)C | 85 | 210 | -46 | –
CCNC(=O)Nc1c(OCCCn2cnc(-c3ccccc3)c2)cccc1N(C)C | 870 | > 10000 | – | Cholesterol reduction [2]: 2%
CCCCCNC(=O)Nc1c(OCCCn2cnc(-c3cccc4ccccc34)c2)cccc1N(C)C | 65 | 1550 | -30 | –
CCCCCNC(=O)Nc1c(OCCCn2cnc(-c3ccccc3)c2C)ncnc1N(C)C | 5500 | 11000 | – | –
CCCCCNC(=O)Nc1c(OCCCn2ncc(-c3ccccc3)n2)cccc1N(C)C | 32 | 180 | -32 | –
